# Assays:
# Toxoplasma gondii = test: Antiparasitic activity against Toxoplasma gondii tachyzoites m2m3 infected HFF cells; assay type: functional, organism-based
# Procedure, shortened: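 YFP-expressing m2m3 tachyzoites, filtered and needle-passed, were inoculated at 10⁴/ml onto confluent HFF monolayers. Medium was DMEM with 10% fetal bovine serum, 2 mM glutamine and 1 mM pyruvate, with drugs serially diluted in it. Plates were held at 37 °C and read daily for fluorescence from the bottom (ex 510, em 540 nm). IC50 came from fitting I = Imax·C/(IC50 + C), with Imax = 100%.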
# Trypanosoma cruzi [1] = test: Antiparasitic activity against Trypanosoma cruzi Y amastigotes infected gamma irradiated L6E9 myoblast; assay type: functional, organism-based; details: L6E9, light or radiation study
# Procedure, shortened: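 Gamma-irradiated L6E9 myoblasts were kept in DMEM with 20% FCS for 24 h at 37 °C and 5% CO₂. They were then infected with Y-strain trypomastigotes or amastigotes (4.17 × 10⁶/well) for 2 h at 37 °C and 7% CO₂, then washed. [5,6-³H]uracil and aqueous drug solutions were added for 72 h. TCA-precipitable counts were taken on day 3, and percent inhibition was calculated from cpm differences versus control.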
# Trypanosoma cruzi [2] = test: Antiparasitic activity against Trypanosoma cruzi Y infected gamma irradiated L6E9 myoblast; details: L6E9, light or radiation study
Compound,IC50 (Trypanosoma cruzi [1]),IC50 (Trypanosoma cruzi [2]),IC50 (Toxoplasma gondii)
O=C1C(O)=C([C@H]2CC[C@H](c3ccc(Cl)cc3)CC2)C(=O)c2ccccc21 [ATOVAQUONE],,,0.29 µM
N#CSCCOc1ccc(Oc2ccccc2)cc1,12 µM,2.6 µg/mL,2.8 µM
Fc1ccc(Oc2ccc(OCCOC3CCCCO3)cc2)cc1 (stereo unspecified),14.4 µM,> 20 µg/mL,6.16 µM

# The next lines start with results.
IC50 (Trypanosoma cruzi [1]),IC50 (Trypanosoma cruzi [2]),Compound,IC50 (Toxoplasma gondii)
19 µM,> 20 µg/mL,Fc1cccc(Oc2ccc(OCCOC3CCCCO3)cc2)c1 (stereo unspecified),3.99 µM
3.7 µM,1.95 µg/mL,N#CSCCOc1ccc(Oc2ccc(F)cc2)cc1,3.85 µM
4.3 µM,1.74 µg/mL,N#CSCCOc1ccc(Oc2cccc(F)c2)cc1,15.8 µM
